CHOP inhibitor: inhibitors of CHOP induction in ER stress response; CHO-K1 CHOP-promoter luciferase, tunicamycin-induced, 15-18 h; inhibition, % at 10 µM; 3.8% of 220,000 active; AID 2732;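 active = compounds that reduced the stress-induced luciferase reporter signal by more than about 70% of percent inhibition, limit read from the data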
Lmaj promast: inhibitors of Leishmania major promastigote growth; Leishmania major promastigotes, resazurin fluorescence viability; inhibition, % at 10 µM; 9% of 200,000 active; AID 1063; in the data active = inhibition above about 50%;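 note: promastigotes grown with compound for 44 hours at 28 °C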
Dynein cargo inh: dynein cargo transport inhibition; 3617.4 mouse cells, GR-EGFP nuclear translocation imaging; test concentration mostly 20 µM; stimulated with dexamethasone, 1 µM; stronger effect = lower value; z-score, hits read low; 0.47% of 220,000 active;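 active = plate z-score of nuclear minus cytoplasmic receptor signal below a set negative limit, without overly bright fluorescence or cell loss, cut at about -3.5 in these data, passing the limit was not always enough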;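 note: z-score of nuclear minus cytoplasmic ring GR-EGFP intensity difference per well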
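Buffer or medium: tet-free medium with charcoal-stripped serum / Also added: dexamethasone agonist, 1.0 µM final, for 30 min / Timing: induction 48 h, compound 1 h, agonist 30 min / Measured by: high-content fluorescence imaging after fixation / Read-out: nuclear-to-cytoplasmic GR-EGFP distribution per well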
MT stabilize HCS: stabilizes microtubules in HeLa cells; HeLa tubulin immunostaining HCS, 24 h; share of cells brighter than vehicle mean+2SD; % tubulin-high responders, % at 10 µM; 0.83% of 200,000 active;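 active = plate Z-score above 3 for both tubulin-high and condensed-nucleus cell shares, with cell loss under 80%, at 10 µM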;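 note: anti alpha tubulin signal scored within the nucleus-defined area of each cell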
Autophagy mod: alters autophagy in cells; MEF GFP-LC3 puncta imaging; test concentration mostly 10 µM; calls only at 10 µM (by protocol); 0.98% of 190,000 active; AID 463193;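 active = percentage of spot-positive cells more than 3 SD above its plate mean, without a fluorescence outlier flag or 80% toxicity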
bCat nuc transl: alters nuclear translocation of beta-catenin in HeLa cells. immunofluorescence imaging. nuclear translocation activity, % at 5 µM. 0.3% of 190,000 active;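 active = nuclear translocation activity above 50% at 5 µM, with a well cell count of 50 or more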;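 note: per-cell ratio of nuclear to cytoplasmic median beta-catenin stain intensity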
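Assay system: human HeLa cells, native beta-catenin; doses: 5 µM primary, 0.02–20 µM confirmation; incubation: compound treatment 24 h, 37°C, 5% CO2; technique: fluorescence imaging of beta-catenin antibody stain plus DAPI; measure: % activation, nuclear-to-cytoplasmic median beta-catenin signal ratio per cell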
Numbers stand for hits; i = inactive; nt = no result given; + = active, no number. The list is not random: actives were taken first. Their share in the collection is about 12%.

SMILES | CHOP inhibitor | Lmaj promast | Dynein cargo inh | MT stabilize HCS | Autophagy mod | bCat nuc transl
O=C(Cn1cnc2c(nnn2-c2cccc(Cl)c2)c1=O)NCc1ccccc1 | i | i | i | i | i | i
COc1cccc(C2=NOC(C(=O)NCc3cccs3)C2)c1 (stereo unspecified) | i | i | i | 22 | i | 98
Cn1c(=O)cc(NCCc2ccccc2)[nH]c1=O | i | i | i | 26.3 | i | nt
COC(=O)CN1C(c2ccc(OC)cc2)=Nc2ccc(Cl)cc2C1c1ccccc1 (stereo unspecified) | i | i | i | i | i | i
Fc1ccccc1C1c2cccn2CCN1C(=S)Nc1ccc(Br)cc1 (stereo unspecified) | i | i | i | i | i | i
CCC(C)(C)NC(=O)C(c1ccc(OC)cc1)N(Cc1ccco1)C(=O)CCC(=O)Nc1cc(C)on1 (stereo unspecified) | i | 96.3 | i | i | i | i
Cc1ccc(NC(=O)CSc2nn(-c3ccccc3)c(=S)s2)cc1S(=O)(=O)N(C)C | 76 | 77 | i | i | i | i
COc1ccc(C2SCC(=O)N2CCc2ccc(OC)c(OC)c2)cc1 (stereo unspecified) | i | i | i | 18 | i | 82
CCOc1ccc2nc(NC(=O)CSc3nc4cccnc4n3C)sc2c1 | 77 | i | i | i | i | i
CCS(=O)(=O)c1ccc(O)c(N2C(=O)C3C4C=CC(C4)C3C2=O)c1 (stereo unspecified) | i | i | i | i | i | i
OC(COc1ccc(Cl)cc1)CN1CCN(c2cccc(Cl)c2)CC1 (stereo unspecified) | i | nt | i | nt | nt | i
Cc1nn(-c2ccccc2)c(C)c1/C=N/NC(=O)c1cc(C23CC4CC(CC(C4)C2)C3)[nH]n1 | i | 91 | i | i | i | i
CCOC(=O)/C(C)=C1\NC(C)(C)Cc2ccccc21 | i | i | i | i | i | nt
CCN(CC)c1ccc(/C=N/NC(=O)c2cnccn2)cc1 | i | i | i | 23.1 | i | i
COc1ccc(C2NC(=S)NC(C)=C2C(=O)Nc2ccccn2)cc1OC (stereo unspecified) | i | i | i | i | + | i
CCOC(=O)c1c(C)[nH]c(C(=O)CC(=O)OC)c1C | i | i | i | i | i | i
O=C(Nc1ccc2nc(-c3cccnc3)[nH]c2c1)C1CCCCC1 | i | 68 | i | i | i | i
O=C(N/N=C/c1cccnc1)c1cc2c(ccc3ccccc32)o1 | 91 | i | i | i | i | i
CCOC(=O)c1[nH]c(C)c(C(=O)Nc2ccc(C)cc2C)c1C | nt | i | i | 16 | nt | i
COc1ccc(CCNC(=O)CO/N=C/c2cc3c(cc2Br)OCO3)cc1OC | i | i | i | i | i | i
CCN1CCc2c(sc(NC(=S)NC(=O)c3ccco3)c2C(N)=O)C1 | i | nt | i | nt | nt | i
O=C(Nc1nc2ccccc2[nH]1)C12CC3CC(CC(C3)C1)C2 | i | 90 | i | i | i | i
Cc1ccc(C(C)C)c(OC/C(O)=C(\C#N)c2nc3ccccc3[nH]2)c1 | i | nt | i | nt | nt | i
O=S(=O)(NCCNC/C=C/c1ccc(Br)cc1)c1cccc2cnccc12 | 95.4 | nt | nt | nt | nt | nt
O=C(Nc1cccc(F)c1)c1ccc(Cn2cc([N+](=O)[O-])cn2)o1 | i | i | i | i | i | i
SMILES | CHOP inhibitor | Lmaj promast | Dynein cargo inh | MT stabilize HCS | Autophagy mod | bCat nuc transl
COc1nnc(-c2ccc(N3CCOCC3)c(NC(=O)c3ccccc3)c2)c2ccccc12 | 86 | i | i | i | i | nt
COC(=O)c1ccc(NC(=O)CN(c2ccc3c(c2)OCO3)S(C)(=O)=O)cc1 | i | 64 | i | i | i | i
Cc1ccccc1NC(=S)N(C)Cc1cn(C)c2ccccc12 | i | 63.1 | i | i | i | i
COCCNC(=O)CSc1cc(=O)n(C)c2cc(Cl)ccc12 | i | i | i | i | i | i
Cc1cccc(OCc2n[nH]c(=S)n2C2CCCCC2)c1 | i | i | i | 32.0 | i | i
CC(=O)Oc1c(S(=O)(=O)c2ccc(C)cc2)c(C)nn1-c1ccccc1 | i | i | i | i | i | i
CCC(=O)Nc1ccc(C(=O)CSc2nnc(-c3ccc(NS(=O)(=O)CC)cc3)o2)cc1OC | i | nt | i | nt | nt | i
CCN1C(=O)C(CC(=O)Nc2ccc(F)cc2)N(CCc2ccc(OC)cc2)C1=S (stereo unspecified) | 93.2 | i | i | nt | i | i
COc1ccc(-c2noc(CN(C)C(=O)Nc3ccccc3)n2)cc1 | i | i | i | i | i | i
COc1ccc2oc(-c3ccc(NC(=O)c4ccc(N5CCOCC5)c([N+](=O)[O-])c4)cc3)nc2c1 | i | i | i | i | i | i
CCC(C)NCCOCCOc1cc(C)c(Cl)c(C)c1 (stereo unspecified) | i | 87 | i | i | i | i
Fc1ccc(-n2cc(CNCCc3ccccn3)c(-c3ccccc3Cl)n2)cc1 | i | i | i | i | i | i
Cc1cccc2c1[nH]c1nc(N/N=C\c3ccco3)nnc12 | 85.3 | 61.0 | i | i | i | i
CN(CCOc1ccc(C[C@H](Nc2ccccc2C(=O)c2ccccc2)C(=O)O)cc1)c1ccccn1 | i | nt | nt | nt | nt | nt
N#CC(C#N)=c1ccc2c(c1)N1C3=C(CCCC3)CC3CCCCC31N=2 (stereo unspecified) | i | 99.3 | i | i | i | i
CC(=O)c1sc(Nc2nc(C)cc(C)n2)nc1C | i | i | i | i | i | i
CC1CCC(C(C)C)C(OC(=O)COC(=O)c2ccc(=O)[nH]c2)C1 (stereo unspecified) | i | i | i | i | i | i
COc1ccc(-c2cc(C(=O)Nc3ccccc3O)c3ccccc3n2)cc1OC | i | i | i | i | i | i
COC(=O)[C@@]1(Cc2ccc(F)cc2)[C@H]2c3cc(C(=O)N4CCCC4)n(CCc4ccccn4)c3C[C@H]2CN1C(=O)c1ccccc1 | i | 99 | i | i | i | i
CCCN(CCC)CCCNS(=O)(=O)c1cc(Br)cc2c1N(C(C)=O)CC2 | i | 87 | i | i | i | i
CCOC(=O)C1=C(N)N2C(=O)C(C)SC2=C(C(=O)OCC)C1c1ccccc1 (stereo unspecified) | i | i | i | i | i | i
CCN(CC)S(=O)(=O)c1ccc(N2CCCC2)c(NS(=O)(=O)c2ccc(OC)cc2)c1 | i | i | i | i | i | i
Cc1nn(-c2ccccc2)c(C)c1/C=N/NC(=O)c1cc(-c2ccc(Cl)s2)[nH]n1 | i | i | i | 16 | i | 119
O=S(=O)(NCC(c1cccnc1)N1CCN(c2ccccc2)CC1)c1cccs1 (stereo unspecified) | i | 89.5 | i | i | i | nt
COc1ccccc1NS(=O)(=O)c1ccc(NC(=O)c2ccncc2)cc1 | i | i | i | i | i | i
SMILES | CHOP inhibitor | Lmaj promast | Dynein cargo inh | MT stabilize HCS | Autophagy mod | bCat nuc transl
C=CCc1c(C)nc(SC)nc1Nc1ccc(C(C)=O)cc1 | i | 71 | i | i | i | i
COc1cc(OC)c(N(C)S(=O)(=O)c2cccc(C(=O)OCC(=O)NCc3ccco3)c2)cc1Cl | i | 53 | i | i | i | i
CCC(C)NCCOc1cc(C)cc(C)c1C (stereo unspecified) | i | i | i | i | i | i
COc1ccc(C)cc1-n1nnnc1SCc1cc(=O)n2cc(C)ccc2n1 | i | i | i | i | i | i
O=C(Cn1c(C(=O)N2CCN(C3CCCC3)CC2)cc2sccc21)c1ccccc1 | i | 93 | i | i | i | i
CCOC(=O)CCc1c(C)nc(SCCN2CCCC2)c(C#N)c1C | i | 81 | i | i | i | i

Bioassay records deposited in PubChem by several laboratories.
